Source: ChEMBL document CHEMBL3044849, “Synthesis and insecticidal activities of novel N-sulfenyl-N'-tert-butyl-N,N'-diacylhydrazines. 1. N-alkoxysulfenate derivatives” (2007)
Values after ≈ are worked out from the molar mass of the structure shown.

Experiments:
Type in all cases: functional
Mythimna separata [1] = test: Stomach toxicity against fourth-instar larval stage of Mythimna separata (Oriental armyworm) in compound-pretreated corn leaves assessed as mortality at 50 mg/kg at 25+/-1 degC measured after 4 days
Mythimna separata [2] = test: Stomach toxicity against fourth-instar larval stage of Mythimna separata (Oriental armyworm) in compound-pretreated corn leaves assessed as mortality at 25 mg/kg at 25+/-1 degC measured after 4 days
Mythimna separata [3] = test: Stomach toxicity against fourth-instar larval stage of Mythimna separata (Oriental armyworm) in compound-pretreated corn leaves assessed as mortality at 10 mg/kg at 25+/-1 degC measured after 4 days
Mythimna separata [4] = test: Stomach toxicity against fourth-instar larval stage of Mythimna separata (Oriental armyworm) in compound-pretreated corn leaves assessed as mortality at 2.5 mg/kg at 25+/-1 degC measured after 4 days
Spodoptera litura = test: Contact toxicity against fourth-instar larval stage of Spodoptera litura assessed as mortality at 25 +/-1 degC applied topically on the thoracic tergite measured per gm of larva after 48 hr
Procedure, shortened: (§1)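 Fourth-instar larvae of tobacco cutworm, Asian corn borer and cotton bollworm were used. Compounds in acetone at five to seven concentrations; 1 µL applied to the thoracic tergite by automatic microapplicator. Acetone-only control. Usually 40 insects per dose, four replicates, kept under rearing conditions at 25 ± 1 °C. Mortality at 48 h gave LD50; ratios use reference LD50 over test LD50.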

Spodoptera exigua [5] = test: Stomach toxicity against third-instar larval stage of Spodoptera exigua in cabbage leaves assessed as mortality at 25 +/-1 degC treated for 3 secs before larval infestation measured after 3 days by leaf-dip method; conditions: for LC50: Spodoptera exigua, Instar larval stage, 72 h
Procedure, shortened: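 Leaf-dip assay: fresh cabbage leaf discs (5 cm × 3 cm) were dipped 3 s in test solution and air-dried, then placed singly in boxes with five third-instar beet armyworm larvae per disc. Water- and acetone-treated leaves served as controls. Held at 25 ± 1 °C; percentage mortality was read 3 days after treatment, in triplicate.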

Ostrinia furnacalis = test: Contact toxicity against fourth-instar larval stage of Ostrinia furnacalis (Asian corn borer) assessed as mortality at 25 +/-1 degC applied topically on the thoracic tergite measured per gm of larva after 48 hr; procedure, shortened: as §1
Mythimna separata [6] = test: Toxic ratio of RH-5992 LD50 to compound LD50 for fourth-instar larval stage of Mythimna separata (Oriental armyworm) measured after 96 hr
Procedure, shortened: (§2)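 Oriental armyworm fourth-instar larvae each received 0.306 µL of acetone dilution at varying concentrations on the thoracic tergite via platinum loop. Acetone-only control. Larvae were returned to rearing conditions at 25 ± 1 °C and mortality was scored 96 h after treatment. LD50 and LD90 were derived from triplicate treatments; ratios use reference over test values.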

Spodoptera exigua [7] = test: Toxic ratio of RH-5992 LC50 to compound LC50 for third-instar larval stage of Spodoptera exigua measured after 3 days by leaf-dip method
Spodoptera exigua [8] = test: Toxic ratio of RH-5992 LC90 to compound LC90 for third-instar larval stage of Spodoptera exigua measured after 3 days by leaf-dip method
Mythimna separata [9] = test: Contact toxicity against fourth-instar larval stage of Mythimna separata (Oriental armyworm) assessed as mortality at 25 +/-1 degC applied topically on the thoracic tergite measured per larva after 96 hr; procedure, shortened: as §2
Mythimna separata [10] = test: Stomach toxicity against fourth-instar larval stage of Mythimna separata (Oriental armyworm) in compound-pretreated corn leaves assessed as mortality at 5 mg/kg at 25+/-1 degC measured after 4 days
Mythimna separata [11] = test: Toxic ratio of RH-5992 LD90 to compound LD90 for fourth-instar larval stage of Mythimna separata (Oriental armyworm) measured after 96 hr; procedure, shortened: as §2
Helicoverpa armigera = test: Contact toxicity against fourth-instar larval stage of Helicoverpa armigeraassessed as mortality at 25 +/-1 degC applied topically on the thoracic tergite measured per gm of larva after 48 hr; procedure, shortened: as §1
Mythimna separata [12] = test: Stomach toxicity against fourth-instar larval stage of Mythimna separata (Oriental armyworm) in compound-pretreated corn leaves assessed as mortality at 100 mg/kg at 25+/-1 degC measured after 4 days

| SMILES | mortality at 50 mg/kg (Mythimna separata [1]) [%] | mortality at 25 mg/kg (Mythimna separata [2]) [%] | mortality at 10 mg/kg (Mythimna separata [3]) [%] | mortality at 2.5 mg/kg (Mythimna separata [4]) [%] | mortality at 5 mg/kg (Mythimna separata [10]) [%] | also measured |
| --- | --- | --- | --- | --- | --- | --- |
| COSN(C(=O)c1ccccc1)N(C(=O)c1ccccc1)C(C)(C)C | 100 | 100 | 0 | – | – | – |
| CCc1ccc(C(=O)N(SOC)N(C(=O)c2cc(C)cc(C)c2)C(C)(C)C)cc1 | – | 100 | 100 | 100 | 100 | LD50 (Spodoptera litura): 16.061 µg; LC90 (Spodoptera exigua [5]): 524.29 µg/mL (≈ 1260 µM); LC50 (Spodoptera exigua [5]): 24.4 µg/mL (≈ 58.7 µM); LD50 (Ostrinia furnacalis): 44.961 µg; Ratio (Mythimna separata [6]): 141; RatioLC50 (Spodoptera exigua [7]): 3.4; Ratio (Spodoptera exigua [8]): 5.1; LD50 (Mythimna separata [9]): 0.0195 µg; LD90 (Mythimna separata [9]): 0.0479 µg; Ratio (Mythimna separata [11]): 154; LD50 (Helicoverpa armigera): 73.907 µg |
| CCOSN(C(=O)c1ccc(CC)cc1)N(C(=O)c1cc(C)cc(C)c1)C(C)(C)C | 100 | 100 | 100 | 70 | 100 | – |
| CCCOSN(C(=O)c1ccc(CC)cc1)N(C(=O)c1cc(C)cc(C)c1)C(C)(C)C | 100 | 100 | 100 | 80 | 90 | – |
| CCc1ccc(C(=O)N(SOC(C)C)N(C(=O)c2cc(C)cc(C)c2)C(C)(C)C)cc1 | 100 | 100 | 100 | 50 | 100 | – |
| CCCCOSN(C(=O)c1ccc(CC)cc1)N(C(=O)c1cc(C)cc(C)c1)C(C)(C)C | 100 | 100 | 100 | 90 | 100 | – |
| CCc1ccc(C(=O)N(SOCC(C)C)N(C(=O)c2cc(C)cc(C)c2)C(C)(C)C)cc1 | – | – | – | 80 | 100 | – |
| CCc1ccc(C(=O)N(SOC(C)(C)C)N(C(=O)c2cc(C)cc(C)c2)C(C)(C)C)cc1 | 100 | 100 | 100 | 60 | 70 | – |
| CCCCCOSN(C(=O)c1ccc(CC)cc1)N(C(=O)c1cc(C)cc(C)c1)C(C)(C)C | – | – | – | 100 | 100 | – |
| CCc1ccc(C(=O)N(SOC(C)(C)CC)N(C(=O)c2cc(C)cc(C)c2)C(C)(C)C)cc1 | – | – | – | 70 | 80 | – |
| CCc1ccc(C(=O)N(SOCc2ccccc2)N(C(=O)c2cc(C)cc(C)c2)C(C)(C)C)cc1 | – | – | – | 70 | 90 | – |
| CCc1ccc(C(=O)N(SOCCc2ccccc2)N(C(=O)c2cc(C)cc(C)c2)C(C)(C)C)cc1 | – | – | – | 50 | 90 | – |
| CCc1ccc(C(=O)N(SOCCF)N(C(=O)c2cc(C)cc(C)c2)C(C)(C)C)cc1 | – | – | – | 70 | 100 | – |
| CCc1ccc(C(=O)N(SOCC(F)(F)F)N(C(=O)c2cc(C)cc(C)c2)C(C)(C)C)cc1 | – | – | – | 90 | 100 | – |
| CCc1ccc(C(=O)N(SOCCOC)N(C(=O)c2cc(C)cc(C)c2)C(C)(C)C)cc1 | – | – | – | 70 | 90 | – |
| CCOCCOSN(C(=O)c1ccc(CC)cc1)N(C(=O)c1cc(C)cc(C)c1)C(C)(C)C | – | – | – | 90 | 100 | – |
| COSN(C(=O)c1ccc2c(c1C)OC(C)C2)N(C(=O)c1cc(C)cc(C)c1)C(C)(C)C (stereo not drawn) | – | – | – | 80 | – | – |
| CCOSN(C(=O)c1ccccc1)N(C(=O)c1ccccc1)C(C)(C)C | 85 | 0 | – | – | – | mortality at 100 mg/kg (Mythimna separata [12]): 100% |
| CCCOSN(C(=O)c1ccccc1)N(C(=O)c1ccccc1)C(C)(C)C | 90 | 50 | 10 | – | – | – |
| CC(C)OSN(C(=O)c1ccccc1)N(C(=O)c1ccccc1)C(C)(C)C | 100 | 100 | 10 | – | – | – |
| CC(C)(C)OSN(C(=O)c1ccccc1)N(C(=O)c1ccccc1)C(C)(C)C | 100 | 100 | 10 | – | – | – |
| Cc1cc(C)cc(C(=O)N(NC(=O)c2ccc3c(c2C)OC(C)C3)C(C)(C)C)c1 (stereo not drawn) [FUXIAN] | – | – | – | 90 | 100 | – |
| CC(C)(C)N(NC(=O)c1ccccc1)C(=O)c1ccccc1 [RH-5849] | 100 | 70 | 0 | – | – | – |
| CCc1ccc(C(=O)NN(C(=O)c2cc(C)cc(C)c2)C(C)(C)C)cc1 [TEBUFENOZIDE] | – | – | 100 | 55 | 95 | LD50 (Spodoptera litura): 527.12 µg; LC90 (Spodoptera exigua [5]): 2648.6 µg/mL (≈ 7510 µM); LC50 (Spodoptera exigua [5]): 83.4 µg/mL (≈ 237 µM); LD50 (Ostrinia furnacalis): 59.414 µg; Ratio (Mythimna separata [6]): 100; RatioLC50 (Spodoptera exigua [7]): 1; Ratio (Spodoptera exigua [8]): 1; LD50 (Mythimna separata [9]): 0.0275 µg; LD90 (Mythimna separata [9]): 0.0739 µg; Ratio (Mythimna separata [11]): 100; LD50 (Helicoverpa armigera): 1311.9 µg |
